Source: ChEMBL document CHEMBL1828500, “Synthesis and biological evaluation of dihydroindeno and indeno [1,2-e] [1,2,4]triazolo [3,4-b] [1,3,4]thiadiazines as antimicrobial agents” (2011)
Converted amounts (≈) assume the structure as drawn. The source made the active and inactive calls. The calls are words filed in the database; no cut-off is given here.

System: Staphylococcus aureus
Experiment: Antibacterial activity against Staphylococcus aureus MTCC 96 at 2 mg/ml after 24 hrs by agar well diffusion method
Type: functional
Conditions: MTCC 96, 24 h, read-out: DIZ
In short: (§1)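 Cultures adjusted to 0.5 McFarland and left 15 min on agar for adsorption. 8 mm wells bored and loaded with compound at 2.0 mg/mL in DMSO. Incubated 37 °C for 24 h. Growth-inhibition zone diameter (mm) read with a zone scale and reported as the average. DMSO served as negative control and ciprofloxacin as positive control.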

Row | Structure (SMILES) | zone of inhibition at 2000 µg/mL [mm]
1 | Cc1cccc2c1CC1Sc3nnc(-c4ccccc4)n3N=C21 (stereo not given) | 22.3
2 | Cc1nnc2n1N=C1c3ccccc3CC1S2 (stereo not given) | 14.6
3 | O=C(O)c1cn(C2CC2)c2cc(N3CCNCC3)c(F)cc2c1=O [CIPROFLOXACIN] | 26.6
4 | Cc1cccc2c1CC1Sc3nnc(C(C)C)n3N=C21 (stereo not given) | 28.6
5 | CC(C)c1nnc2n1N=C1c3ccccc3CC1S2 (stereo not given) | 28.6
6 | CCCc1nnc2n1N=C1c3cccc(C)c3CC1S2 (stereo not given) | 25.3
7 | Cc1cccc2c1CC1Sc3nnc(C)n3N=C21 (stereo not given) | 27.6
8 | CC(C)c1nnc2sc3cc4ccccc4c-3nn12 | 15.6
9 | c1ccc2c3nn4cnnc4sc-3cc2c1 | 14.3
10 | Cc1nnc2sc3cc4ccccc4c-3nn12 | 14.6
11 | CCc1nnc2sc3cc4ccccc4c-3nn12 | 16.3

System: Bacillus subtilis
Experiment: Antibacterial activity against Bacillus subtilis MTCC 121 at 2 mg/ml after 24 hrs by agar well diffusion method
Type: functional
Conditions: MTCC 121, 24 h, read-out: DIZ
In short: as §1

Row | Structure (SMILES) | zone of inhibition at 2000 µg/mL [mm]
12 | Cc1cccc2c1CC1Sc3nnc(-c4ccccc4)n3N=C21 (stereo not given) | 21.6
13 | Cc1nnc2n1N=C1c3ccccc3CC1S2 (stereo not given) | 16.3
14 | O=C(O)c1cn(C2CC2)c2cc(N3CCNCC3)c(F)cc2c1=O [CIPROFLOXACIN] | 24
15 | Cc1cccc2c1CC1Sc3nnc(C(C)C)n3N=C21 (stereo not given) | 27
16 | CC(C)c1nnc2n1N=C1c3ccccc3CC1S2 (stereo not given) | 24.6
17 | CCCc1nnc2n1N=C1c3cccc(C)c3CC1S2 (stereo not given) | 21.6
18 | Cc1cccc2c1CC1Sc3nnc(C)n3N=C21 (stereo not given) | 31.3
19 | CC(C)c1nnc2sc3cc4ccccc4c-3nn12 | 17.3
20 | c1ccc2c3nn4cnnc4sc-3cc2c1 | 16
21 | Cc1nnc2sc3cc4ccccc4c-3nn12 | 15.3
22 | CCc1nnc2sc3cc4ccccc4c-3nn12 | 17.6

System: Escherichia coli
Experiment: Antibacterial activity against Escherichia coli MTCC 1652 at 2 mg/ml after 24 hrs by agar well diffusion method
Type: functional
Conditions: not given
In short: as §1

Row | Structure (SMILES) | diameter of the inhibition zone (DIZ)
23 | Cc1nnc2n1N=C1c3ccccc3CC1S2 (stereo not given) | inactive
24 | CC(C)c1nnc2sc3cc4ccccc4c-3nn12 | inactive
25 | c1ccc2c3nn4cnnc4sc-3cc2c1 | inactive
26 | Cc1nnc2sc3cc4ccccc4c-3nn12 | inactive
27 | CCc1nnc2sc3cc4ccccc4c-3nn12 | inactive

Same assay, conditions: MTCC 1652, 24 h, read-out: DIZ

Row | Structure (SMILES) | zone of inhibition at 2000 µg/mL [mm]
28 | Cc1cccc2c1CC1Sc3nnc(-c4ccccc4)n3N=C21 (stereo not given) | 17.3
29 | Cc1cccc2c1CC1Sc3nnc(C(C)C)n3N=C21 (stereo not given) | 21.6
30 | CC(C)c1nnc2n1N=C1c3ccccc3CC1S2 (stereo not given) | 20.6
31 | CCCc1nnc2n1N=C1c3cccc(C)c3CC1S2 (stereo not given) | 19.3
32 | Cc1cccc2c1CC1Sc3nnc(C)n3N=C21 (stereo not given) | 20.6

System: Pseudomonas aeruginosa
Experiment: Antibacterial activity against Pseudomonas aeruginosa MTCC 741 at 2 mg/ml after 24 hrs by agar well diffusion method
Type: functional
Conditions: not given
In short: as §1

Row | Structure (SMILES) | diameter of the inhibition zone (DIZ)
33 | Cc1nnc2n1N=C1c3ccccc3CC1S2 (stereo not given) | inactive
34 | CC(C)c1nnc2sc3cc4ccccc4c-3nn12 | inactive
35 | c1ccc2c3nn4cnnc4sc-3cc2c1 | inactive
36 | Cc1nnc2sc3cc4ccccc4c-3nn12 | inactive
37 | CCc1nnc2sc3cc4ccccc4c-3nn12 | inactive

Same assay, conditions: MTCC 741, 24 h, read-out: DIZ

Row | Structure (SMILES) | zone of inhibition at 2000 µg/mL [mm]
38 | Cc1cccc2c1CC1Sc3nnc(-c4ccccc4)n3N=C21 (stereo not given) | 15.6
39 | O=C(O)c1cn(C2CC2)c2cc(N3CCNCC3)c(F)cc2c1=O [CIPROFLOXACIN] | 22
40 | Cc1cccc2c1CC1Sc3nnc(C(C)C)n3N=C21 (stereo not given) | 20.3
41 | CC(C)c1nnc2n1N=C1c3ccccc3CC1S2 (stereo not given) | 19.3
42 | CCCc1nnc2n1N=C1c3cccc(C)c3CC1S2 (stereo not given) | 17.6
43 | Cc1cccc2c1CC1Sc3nnc(C)n3N=C21 (stereo not given) | 18.6

System: Staphylococcus aureus
Experiment: Antibacterial activity against Staphylococcus aureus MTCC 96 after 24 hrs by agar well diffusion method
Type: functional
Conditions: MTCC 96, 24 h
In short: (§2)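 MIC by modified agar well diffusion. Two-fold serial dilutions (DMSO stock diluted in sterile distilled water), range 256 to 0.5, placed in wells in triplicate. Agar was pre-seeded with 100 standardized inoculum at 10⁶ cfu/mL. Incubated aerobically at 37 °C for 24 h. MIC taken as lowest concentration giving a clear zone, i.e. complete growth inhibition.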

Row | Structure (SMILES) | MIC [µg/mL]
44 | Cc1cccc2c1CC1Sc3nnc(-c4ccccc4)n3N=C21 (stereo not given) | 32 (≈ 101 µM)
45 | Cc1nnc2n1N=C1c3ccccc3CC1S2 (stereo not given) | 256 (≈ 1060 µM)
46 | O=C(O)c1cn(C2CC2)c2cc(N3CCNCC3)c(F)cc2c1=O [CIPROFLOXACIN] | 5 (≈ 15.1 µM)
47 | Cc1cccc2c1CC1Sc3nnc(C(C)C)n3N=C21 (stereo not given) | 4 (≈ 14.1 µM)
48 | CC(C)c1nnc2n1N=C1c3ccccc3CC1S2 (stereo not given) | 4 (≈ 14.8 µM)
49 | CCCc1nnc2n1N=C1c3cccc(C)c3CC1S2 (stereo not given) | 16 (≈ 56.3 µM)
50 | Cc1cccc2c1CC1Sc3nnc(C)n3N=C21 (stereo not given) | 8 (≈ 31.2 µM)
51 | CC(C)c1nnc2sc3cc4ccccc4c-3nn12 | 128 (≈ 477 µM)
52 | c1ccc2c3nn4cnnc4sc-3cc2c1 | 256 (≈ 1130 µM)
53 | Cc1nnc2sc3cc4ccccc4c-3nn12 | 256 (≈ 1070 µM)
54 | CCc1nnc2sc3cc4ccccc4c-3nn12 | 128 (≈ 503 µM)

System: Bacillus subtilis
Experiment: Antibacterial activity against Bacillus subtilis MTCC 121 after 24 hrs by agar well diffusion method
Type: functional
Conditions: MTCC 121, 24 h
In short: as §2

Row | Structure (SMILES) | MIC [µg/mL]
55 | Cc1cccc2c1CC1Sc3nnc(-c4ccccc4)n3N=C21 (stereo not given) | 32 (≈ 101 µM)
56 | Cc1nnc2n1N=C1c3ccccc3CC1S2 (stereo not given) | 128 (≈ 528 µM)
57 | O=C(O)c1cn(C2CC2)c2cc(N3CCNCC3)c(F)cc2c1=O [CIPROFLOXACIN] | 5 (≈ 15.1 µM)
58 | Cc1cccc2c1CC1Sc3nnc(C(C)C)n3N=C21 (stereo not given) | 8 (≈ 28.1 µM)
59 | CC(C)c1nnc2n1N=C1c3ccccc3CC1S2 (stereo not given) | 16 (≈ 59.2 µM)
60 | CCCc1nnc2n1N=C1c3cccc(C)c3CC1S2 (stereo not given) | 32 (≈ 113 µM)
61 | Cc1cccc2c1CC1Sc3nnc(C)n3N=C21 (stereo not given) | 2 (≈ 7.8 µM)
62 | CC(C)c1nnc2sc3cc4ccccc4c-3nn12 | 128 (≈ 477 µM)
63 | c1ccc2c3nn4cnnc4sc-3cc2c1 | 128 (≈ 566 µM)
64 | Cc1nnc2sc3cc4ccccc4c-3nn12 | 256 (≈ 1070 µM)
65 | CCc1nnc2sc3cc4ccccc4c-3nn12 | 128 (≈ 503 µM)

System: Escherichia coli
Experiment: Antibacterial activity against Escherichia coli MTCC 1652 after 24 hrs by agar well diffusion method
Type: functional
Conditions: MTCC 1652, 24 h
In short: as §2

Row | Structure (SMILES) | MIC [µg/mL]
66 | Cc1cccc2c1CC1Sc3nnc(-c4ccccc4)n3N=C21 (stereo not given) | 128 (≈ 402 µM)
67 | O=C(O)c1cn(C2CC2)c2cc(N3CCNCC3)c(F)cc2c1=O [CIPROFLOXACIN] | 5 (≈ 15.1 µM)
68 | Cc1cccc2c1CC1Sc3nnc(C(C)C)n3N=C21 (stereo not given) | 32 (≈ 113 µM)
69 | CC(C)c1nnc2n1N=C1c3ccccc3CC1S2 (stereo not given) | 64 (≈ 237 µM)
70 | CCCc1nnc2n1N=C1c3cccc(C)c3CC1S2 (stereo not given) | 64 (≈ 225 µM)
71 | Cc1cccc2c1CC1Sc3nnc(C)n3N=C21 (stereo not given) | 64 (≈ 250 µM)

System: Pseudomonas aeruginosa
Experiment: Antibacterial activity against Pseudomonas aeruginosa MTCC 741 after 24 hrs by agar well diffusion method
Type: functional
Conditions: MTCC 741, 24 h
In short: as §2

Row | Structure (SMILES) | MIC [µg/mL]
72 | Cc1cccc2c1CC1Sc3nnc(-c4ccccc4)n3N=C21 (stereo not given) | 128 (≈ 402 µM)
73 | O=C(O)c1cn(C2CC2)c2cc(N3CCNCC3)c(F)cc2c1=O [CIPROFLOXACIN] | 5 (≈ 15.1 µM)
74 | Cc1cccc2c1CC1Sc3nnc(C(C)C)n3N=C21 (stereo not given) | 32 (≈ 113 µM)
75 | CC(C)c1nnc2n1N=C1c3ccccc3CC1S2 (stereo not given) | 32 (≈ 118 µM)
76 | CCCc1nnc2n1N=C1c3cccc(C)c3CC1S2 (stereo not given) | 64 (≈ 225 µM)
77 | Cc1cccc2c1CC1Sc3nnc(C)n3N=C21 (stereo not given) | 64 (≈ 250 µM)

System: Aspergillus niger
Experiment: Antifungal activity against Aspergillus niger assessed as inhibition of mycelial growth at 4 mg/ml after 7 days
Type: functional
Conditions: 168 h, read-out: GI
In short: (§3)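 Poisoned food method. Molds grown on Sabouraud dextrose agar at 25 °C for 7 days to provide inocula. Molten SDA (45 °C) dosed with compound at 4.0 mg/mL in DMSO, then solidified. 8 mm fungal plugs from colony margins placed centrally. Incubated 25 °C for 7 days, in triplicate. % mycelial growth inhibition calculated from colony diameters versus DMSO control. Fluconazole served as positive control.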

Row | Structure (SMILES) | inhibition of growth at 4000 µg/mL [%]
78 | Cc1cccc2c1CC1Sc3nnc(-c4ccccc4)n3N=C21 (stereo not given) | 55.5
79 | Cc1nnc2n1N=C1c3ccccc3CC1S2 (stereo not given) | 53.3
80 | Cc1cccc2c1CC1Sc3nnc(C(C)C)n3N=C21 (stereo not given) | 63.3
81 | CC(C)c1nnc2n1N=C1c3ccccc3CC1S2 (stereo not given) | 53.3
82 | OC(Cn1cncn1)(Cn1cncn1)c1ccc(F)cc1F [FLUCONAZOLE] | 81.1
83 | CCCc1nnc2n1N=C1c3cccc(C)c3CC1S2 (stereo not given) | 58.8
84 | Cc1cccc2c1CC1Sc3nnc(C)n3N=C21 (stereo not given) | 67.7
85 | CC(C)c1nnc2sc3cc4ccccc4c-3nn12 | 48.8
86 | c1ccc2c3nn4cnnc4sc-3cc2c1 | 53.3
87 | Cc1nnc2sc3cc4ccccc4c-3nn12 | 50
88 | CCc1nnc2sc3cc4ccccc4c-3nn12 | 48.8

System: Aspergillus flavus
Experiment: Antifungal activity against Aspergillus flavus assessed as inhibition of mycelial growth at 4 mg/ml after 7 days
Type: functional
Conditions: 168 h, read-out: GI
In short: as §3

Row | Structure (SMILES) | inhibition of growth at 4000 µg/mL [%]
89 | Cc1cccc2c1CC1Sc3nnc(-c4ccccc4)n3N=C21 (stereo not given) | 58.8
90 | Cc1nnc2n1N=C1c3ccccc3CC1S2 (stereo not given) | 51.1
91 | Cc1cccc2c1CC1Sc3nnc(C(C)C)n3N=C21 (stereo not given) | 61.1
92 | CC(C)c1nnc2n1N=C1c3ccccc3CC1S2 (stereo not given) | 51.1
93 | OC(Cn1cncn1)(Cn1cncn1)c1ccc(F)cc1F [FLUCONAZOLE] | 77.7
94 | CCCc1nnc2n1N=C1c3cccc(C)c3CC1S2 (stereo not given) | 55.5
95 | Cc1cccc2c1CC1Sc3nnc(C)n3N=C21 (stereo not given) | 68.8
96 | CC(C)c1nnc2sc3cc4ccccc4c-3nn12 | 50
97 | c1ccc2c3nn4cnnc4sc-3cc2c1 | 50
98 | Cc1nnc2sc3cc4ccccc4c-3nn12 | 48.8
99 | CCc1nnc2sc3cc4ccccc4c-3nn12 | 45.5

System: Penicillium sp.
Experiment: Antifungal activity against Penicillium sp. assessed as inhibition of mycelial growth at 4 mg/ml after 7 days
Type: functional
Conditions: 168 h, read-out: GI
In short: as §3

Row | Structure (SMILES) | inhibition of growth at 4000 µg/mL [%]
100 | Cc1cccc2c1CC1Sc3nnc(-c4ccccc4)n3N=C21 (stereo not given) | 60
101 | Cc1nnc2n1N=C1c3ccccc3CC1S2 (stereo not given) | 55.5
102 | Cc1cccc2c1CC1Sc3nnc(C(C)C)n3N=C21 (stereo not given) | 65.5
103 | CC(C)c1nnc2n1N=C1c3ccccc3CC1S2 (stereo not given) | 51.1
104 | OC(Cn1cncn1)(Cn1cncn1)c1ccc(F)cc1F [FLUCONAZOLE] | 83.3
105 | CCCc1nnc2n1N=C1c3cccc(C)c3CC1S2 (stereo not given) | 61.1
106 | Cc1cccc2c1CC1Sc3nnc(C)n3N=C21 (stereo not given) | 67.7
107 | CC(C)c1nnc2sc3cc4ccccc4c-3nn12 | 44.4
108 | c1ccc2c3nn4cnnc4sc-3cc2c1 | 51.1
109 | Cc1nnc2sc3cc4ccccc4c-3nn12 | 52.5
110 | CCc1nnc2sc3cc4ccccc4c-3nn12 | 50
